# Published values pooled from the literature.
# Each line is one published result; the experiments were not run side by side.
# Organism: Bacillus subtilis
Compound,read-out,method,strain,tested at,quantity,value
O=C(O)CN1C(=O)/C(=C/c2ccc(-c3ccc(N(c4ccccc4)c4ccccc4)cc3)c3ccccc23)NC1=S,microbial killing,broth dilution,ATCC6633,,MBC,> 1000 µg/mL
Cc1ccc(-c2nn(-c3ccccc3)cc2C=C(C#N)C2=NC(=O)CS2)cc1,microbial growth,well diffusion,,100000 µg/mL,inhibition zone,21 mm
Cc1cc(N)c2ccccc2[n+]1CCCCCCCCCC[n+]1c(C)cc(N)c2ccccc21,microbial growth,disc diffusion,,50 µg/disc,inhibition zone,11 mm
O=C(O)CN1C(=O)/C(=C/c2c3ccccc3c(-c3ccc(N(c4ccccc4)c4ccccc4)cc3)c3ccccc23)NC1=S,microbial killing,broth dilution,ATCC6633,,MBC,> 1000 µg/mL
O=C(O)c1ccc(-n2cc(/C=N/Nc3cc(F)ccc3F)c(-c3cccc(F)c3)n2)cc1,microbial growth,,ATCC6623,,MIC,6.25 µg/mL
CC1(C)S[C@@H]2[C@H](NC(=O)[C@H](N)c3ccccc3)C(=O)N2[C@H]1C(=O)O,microbial growth,agar dilution,ATCC6633,26.93 µM,inhibition,100%
N#CC(=Cc1ccccc1O)C1=NC(=O)C(=Cc2cn(-c3ccccc3)nc2-c2ccccc2)S1,microbial killing,broth dilution,,,MBC,0.5 µg/mL
O=C1NC(=S)N/C1=C\c1c2ccccc2c(-c2ccc(N(c3ccccc3)c3ccccc3)cc2)c2ccccc12,microbial killing,broth dilution,ATCC6633,,MBC,> 1000 µg/mL
CN(/N=C/c1cn(-c2ccc(C(=O)O)cc2)nc1-c1ccc(F)cc1)c1ccccc1,microbial growth,,ATCC6623,,MIC,12.5 µg/mL
N#CC(=Cc1cn(-c2ccccc2)nc1-c1ccccc1)C1=NC(=O)CS1,microbial killing,broth dilution,,,MBC,0.25 µg/mL
O=C(O)c1ccc(-n2cc(/C=N/Nc3ccc(Cl)cc3Cl)c(-c3cccc(F)c3)n2)cc1,microbial growth,,ATCC6623,,MIC,1.56 µg/mL
CCOC(=O)c1c(N)csc1-c1cn(-c2ccccc2)nc1-c1ccc(C)cc1,microbial growth,well diffusion,,100000 µg/mL,inhibition zone,28 mm
O=C(O)CN1C(=O)/C(=C/c2ccc(-c3ccc(N(c4ccccc4)c4ccccc4)cc3)cc2)SC1=S,microbial killing,broth dilution,ATCC6633,,MBC,1.95 µg/mL
CO[C@H]1O[C@H](COC(c2ccccc2)(c2ccccc2)c2ccccc2)[C@@H](OC(=O)c2ccc(C(C)(C)C)cc2)[C@H](OC(=O)c2ccc(C(C)(C)C)cc2)[C@H]1OC(=O)c1ccc(C(C)(C)C)cc1,microbial killing,broth dilution,,,MBC,16 µg/mL
